Assay results published in ChEMBL document CHEMBL1143862, “Backbone cyclic peptidomimetic melanocortin-4 receptor agonist as a novel orally administrated drug lead for treating obesity” (J Med Chem, 2008).
Numbered stars: 1 amine (or outer) side, 2 acyl side, 3 side chain; on linkers, the order of the positions; unused ones are H or OH. Bridge positions count the residues as written; N and C are the ends. Square brackets hold non-standard residues; d marks the D form. Peptide text beside a SMILES is read from it. NGly(3-aminopropyl) = O=C(CN(CCCN[*:3])[*:1])[*:2]; N(2-Aminoethyl)Gly = O=C(CN(CCN[*:3])[*:1])[*:2]; Adipoyl = O=C(CCCCC(=O)[*:2])[*:1]; Suc = O=C(CCC(=O)[*:2])[*:1]

Experiments:
[1] = Permeability across human Caco-2 cells; assay type: ADME, cell-based
In short: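 Caco-2 cells (passage 60–66) were seeded on 0.4 µm polycarbonate inserts and used 21–23 days later at stable TEER (300–500 Ωcm²). After 30 min buffer pre-incubation at 37 °C with shaking, compound was added apically.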

[2] = biological target: Melanocortin receptor 4 (Mus musculus, UniProt P56450); assay: Agonist activity at mouse MC4R expressed in HEK293 cells; assay type: functional, cell-based
In short: (§1)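 HEK-293 cells stably expressing each melanocortin receptor were transfected with a CRE/β-galactosidase reporter. At 48 h post-transfection, cells were stimulated for 6 h with peptide (10^-4 to 10^-12 M) or 10^-4 M forskolin in DMEM containing 0.1 mg/mL BSA and 0.1 mM IBMX. Lysates were read with ONPG at OD 405 and normalized to protein (OD 595) and to forskolin response. Efficacy is expressed relative to NDP-MSH maximal stimulation.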

[3] = biological target: Melanocortin receptor 4 (Mus musculus) (UniProt P56450); assay: Stimulation of mouse MC4R expressed in HEK293 cells relative to NDP-MSH; assay type: cell-based; in short: as §1
[4] = biological target: Melanocortin receptor 4 (Homo sapiens, UniProt P32245); assay: Displacement of [125I]NDP-alpha-MSH from MC4R
[5] = biological target: Melanocyte-stimulating hormone receptor (Mus musculus, UniProt Q01727); assay: Agonist activity at mouse MC1R expressed in HEK293 cells; assay type: functional, cell-based; in short: as §1
[6] = biological target: Melanocyte-stimulating hormone receptor (Mus musculus) (UniProt Q01727); assay: Stimulation of mouse MC1R expressed in HEK293 cells relative to NDP-MSH; assay type: cell-based; in short: as §1
[7] = biological target: Melanocortin receptor 5 (Mus musculus, UniProt P41149); assay: Agonist activity at mouse MC5R expressed in HEK293 cells; assay type: functional, cell-based; in short: as §1
[8] = biological target: Melanocortin receptor 3 (Mus musculus, UniProt P33033); assay: Agonist activity at mouse MC3R expressed in HEK293 cells; assay type: functional, cell-based; in short: as §1
[9] = biological target: Melanocortin receptor 3 (Mus musculus) (UniProt P33033); assay: Stimulation of mouse MC3R expressed in HEK293 cells relative to NDP-MSH; assay type: cell-based; in short: as §1
[10] = biological target: Melanocortin receptor 5 (Mus musculus) (UniProt P41149); assay: Stimulation of mouse MC5R expressed in HEK293 cells relative to NDP-MSH; assay type: cell-based; in short: as §1
[11] = Volume of distribution at steady state in Wistar rat plasma at 1 mg/kg, iv and 10 mg/kg, po; assay type: ADME, organism-based; conditions: read-out: Vdss
In short: (§2)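 Conscious male Wistar rats with a jugular vein cannula implanted 24 h beforehand received peptide dissolved in water, as an iv bolus of 1 mg/kg (n = 5) or orally at 10 mg/kg (n = 2). Heparinized blood was sampled at several times up to 24 h. Plasma was separated at 4 °C, stored at -70 °C and analysed by HPLC-MS. Parameters came from noncompartmental analysis.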

[12] = Elimination half life in rat; assay type: ADME, tissue-based; conditions: plasma; in short: as §2
[13] = system: Mus musculus; assay: Effect on weight gain in ICR:Hsd (CD1) mouse at 0.5 mg/kg/day, po after 12 days relative to control; assay type: functional
In short: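 Mice (n = 9) were weighed daily, then given a daily oral gavage (5 mL/kg) of peptide at 100 µg/ml or water vehicle. Weight change from day 0 was expressed as mean ± SEM and compared with controls by Student's t-test.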

[14] = Biodistribution in rat brain at 10 mg/kg, po after 8 hrs; assay type: ADME, organism-based; design: dose 10 mg/kg, route oral; conditions: read-out: Drug uptake
In short: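 Rats were dosed at 10 mg/kg, iv or po. Brain was collected 8 h after dosing and extracted by a single protein precipitation (90% acetonitrile/10% formic acid, then 50 mM ammonium formate). Peptide was quantified by validated LC-MS/MS and expressed as […] tissue.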

[15] = Tmax in Wistar rat plasma at 1 mg/kg, iv; assay type: ADME, organism-based; design: dose 1 mg/kg, route intravenous; in short: as §2
[16] = Tmax in Wistar rat plasma at 10 mg/kg, po; assay type: ADME, organism-based; design: dose 10 mg/kg, route oral; in short: as §2
[17] = Cmax in Wistar rat plasma at 1 mg/kg, iv; assay type: ADME, organism-based; design: dose 1 mg/kg, route intravenous; in short: as §2
[18] = AUC in Wistar rat plasma at 1 mg/kg, iv and 10 mg/kg, po; assay type: ADME, organism-based; in short: as §2
[19] = system: Mus musculus; assay: Reduction of food consumption in ICR:Hsd (CD1) mouse at 0.5 mg/kg, po after 1 hr relative to control; assay type: functional; design: scale not given: the % may be the effect or the level left
In short: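 Male ICR:Hsd (CD-1) mice, 7–8 weeks old and individually caged, were fasted 16 h and then gavaged once (5 mL/kg) with peptide at 100 µg/ml or with water vehicle (n = 24). Fixed food portions were given immediately and reweighed at 1, 2, 3, 4 and 5 h. Results are mean ± SEM, analysed by RM ANOVA with Tukey's test.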

[20] = Cmax in Wistar rat plasma at 10 mg/kg, po; assay type: ADME, organism-based; design: dose 10 mg/kg, route oral; in short: as §2
[21] = Half life in Wistar rat plasma at 1 mg/kg, iv and 10 mg/kg, po; assay type: ADME, organism-based; in short: as §2
[22] = system: Rattus norvegicus; assay: Bioavailability in Wistar rat plasma at 1 mg/kg, iv and 10 mg/kg, po; assay type: ADME, organism-based; conditions: in vivo; in short: as §2

Sequence of Melanocortin receptor 3 (Mus musculus) (P33033 whole entry): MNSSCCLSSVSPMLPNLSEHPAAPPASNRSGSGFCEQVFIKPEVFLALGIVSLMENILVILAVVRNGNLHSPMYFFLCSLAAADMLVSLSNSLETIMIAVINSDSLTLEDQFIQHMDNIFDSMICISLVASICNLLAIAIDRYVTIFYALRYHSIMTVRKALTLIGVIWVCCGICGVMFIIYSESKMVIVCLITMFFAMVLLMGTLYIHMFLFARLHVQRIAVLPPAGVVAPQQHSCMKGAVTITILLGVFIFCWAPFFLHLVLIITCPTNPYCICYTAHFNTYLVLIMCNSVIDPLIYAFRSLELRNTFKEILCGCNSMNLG
Sequence of Melanocortin receptor 3 (P33033 whole entry): as above
Sequence of Melanocortin receptor 5 (P41149 whole entry): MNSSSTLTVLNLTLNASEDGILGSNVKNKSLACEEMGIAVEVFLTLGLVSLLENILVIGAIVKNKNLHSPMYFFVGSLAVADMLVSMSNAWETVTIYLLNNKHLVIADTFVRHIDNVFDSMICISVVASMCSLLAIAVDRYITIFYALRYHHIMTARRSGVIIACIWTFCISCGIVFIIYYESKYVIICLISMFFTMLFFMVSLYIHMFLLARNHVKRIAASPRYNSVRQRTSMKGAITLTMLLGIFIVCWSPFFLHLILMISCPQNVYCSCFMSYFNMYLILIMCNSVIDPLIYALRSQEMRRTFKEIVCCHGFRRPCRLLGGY
Sequence of Melanocortin receptor 5 (Mus musculus) (P41149 whole entry): as above
Sequence of Melanocyte-stimulating hormone receptor (Mus musculus) (Q01727 whole entry, looked up): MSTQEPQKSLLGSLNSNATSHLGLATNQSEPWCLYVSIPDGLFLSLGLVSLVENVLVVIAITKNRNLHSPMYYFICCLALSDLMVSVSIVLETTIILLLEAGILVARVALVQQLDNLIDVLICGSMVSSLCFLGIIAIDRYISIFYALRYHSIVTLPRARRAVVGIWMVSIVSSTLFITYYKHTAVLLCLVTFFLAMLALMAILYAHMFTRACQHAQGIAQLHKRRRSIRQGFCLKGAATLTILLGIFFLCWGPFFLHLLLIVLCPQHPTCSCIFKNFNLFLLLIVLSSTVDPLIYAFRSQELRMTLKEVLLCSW
Sequence of Melanocyte-stimulating hormone receptor (Q01727 whole entry): as the sequence (Q01727 whole entry, looked up) above
Sequence of Melanocortin receptor 4 (Mus musculus) (P56450 whole entry): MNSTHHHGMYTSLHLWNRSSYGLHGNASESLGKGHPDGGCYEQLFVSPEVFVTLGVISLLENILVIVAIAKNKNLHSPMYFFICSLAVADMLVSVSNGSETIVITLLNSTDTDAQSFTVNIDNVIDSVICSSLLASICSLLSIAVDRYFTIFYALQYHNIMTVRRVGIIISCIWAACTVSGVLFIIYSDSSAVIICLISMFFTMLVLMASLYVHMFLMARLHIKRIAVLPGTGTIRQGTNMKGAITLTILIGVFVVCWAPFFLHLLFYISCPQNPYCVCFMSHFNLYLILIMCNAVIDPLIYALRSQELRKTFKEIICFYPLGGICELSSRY
Sequence of Melanocortin receptor 4 (Mus musculus, UniProt P56450) (P56450 whole entry): as above
Sequence of Melanocortin receptor 4 (Homo sapiens, UniProt P32245) (P32245 whole entry): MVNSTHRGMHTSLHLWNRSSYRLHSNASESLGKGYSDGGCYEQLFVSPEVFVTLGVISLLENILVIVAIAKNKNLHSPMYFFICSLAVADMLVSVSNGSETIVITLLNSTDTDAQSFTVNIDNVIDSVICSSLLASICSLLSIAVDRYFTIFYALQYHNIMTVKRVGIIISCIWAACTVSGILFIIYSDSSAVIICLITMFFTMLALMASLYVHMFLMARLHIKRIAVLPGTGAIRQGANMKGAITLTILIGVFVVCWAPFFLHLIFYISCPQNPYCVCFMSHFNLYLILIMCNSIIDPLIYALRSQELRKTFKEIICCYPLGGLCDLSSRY

Row | Papp [1] [×10⁻⁶ cm/s] | EC50 [2] [nM] | Efficacy [3] [%] | EC50 [5] [nM] | Efficacy [6] [%] | EC50 [7] [nM] | EC50 [8] [nM] | Efficacy [9] [%] | Efficacy [10] [%] | Compound | other results
1 | 25 |  |  |  |  |  |  |  |  | CC(C)NCC(O)COc1cccc2ccccc12 (stereo not given) [PROPRANOLOL] | 
2 |  | 150 | 100 | 550 | 100 | 390 | 20500 | 100 | 100 | N=C(N)NCCC[C@@H]1NC(=O)[C@@H](Cc2ccccc2)NC(=O)[C@H](Cc2ccccc2)NC(=O)c2ccccc2C(=O)NCCN(CC(N)=O)C(=O)[C@H](Cc2c[nH]c3ccccc23)NC1=O | IC50 [4]: 100 nM
3 | 21 | 18 | 100 | 120 | 100 | 20 | 1460 | 100 | 100 | N=C(N)NCCC[C@@H]1NC(=O)[C@@H](Cc2ccccc2)NC(=O)[C@H](Cc2ccccc2)NC(=O)CCCC(=O)NCCN(CC(N)=O)C(=O)[C@H](Cc2c[nH]c3ccccc23)NC1=O | 
4 | 2.05 |  |  |  |  |  |  |  |  | OC[C@@H](O)[C@@H](O)[C@H](O)[C@H](O)CO [MANNITOL] | 
5 | 19 | 5 | 100 | 240 | 100 | 26 | 7750 | 100 | 100 | N=C(N)NCCC[C@@H]1NC(=O)[C@@H](Cc2ccccc2)NC(=O)[C@H](Cc2ccccc2)NC(=O)CCCCC(=O)NCCCN(CC(N)=O)C(=O)[C@H](Cc2c[nH]c3ccccc23)NC1=O (F[dF]RW[NGly(3-aminopropyl)]-NH2; linker N-5 via Adipoyl) | 
6 | 18.8 | 4 | 100 | 28 | 100 | 2 | 1260 | 100 | 100 | N=C(N)NCCC[C@@H]1NC(=O)[C@@H](Cc2ccccc2)NC(=O)[C@H](Cc2ccccc2)NC(=O)CCC(=O)NCCCN(CC(N)=O)C(=O)[C@H](Cc2c[nH]c3ccccc23)NC1=O (F[dF]RW[NGly(3-aminopropyl)]-NH2; linker N-5 via Suc) | 

Row | Compound | Papp [1] [×10⁻⁶ cm/s] | EC50 [2] [nM] | Efficacy [3] [%] | EC50 [5] [nM] | Efficacy [6] [%] | EC50 [7] [nM] | EC50 [8] [nM] | Efficacy [9] [%] | Efficacy [10] [%] | other results
7 | N=C(N)NCCC[C@H](NC(=O)[C@H](Cc1c[nH]c2ccccc12)NC(=O)CN)C(=O)N[C@H](Cc1ccccc1)C(=O)N[C@@H](Cc1ccccc1)C(=O)O | 12 |  |  |  |  |  |  |  |  | 
8 | N=C(N)NCCC[C@@H]1NC(=O)[C@@H](Cc2ccccc2)NC(=O)[C@H](Cc2ccccc2)NC(=O)CCC(=O)NCCN(CC(N)=O)C(=O)[C@H](Cc2c[nH]c3ccccc23)NC1=O (F[dF]RW[N(2-Aminoethyl)Gly]-NH2; linker N-5 via Suc) | 17.8 | 4 | 100 | 64 | 100 | 7 | 770 | 100 | 100 | Vd [11]: 2.1 L/kg; half-life [12]: 100 min; Activity [13]: 2.8%; concentration at 8 h [14]: 4700 ng/g; Tmax [15]: 5 min; Tmax [16]: 37 min; Cmax [17]: 977 ng/mL; AUC [18]: 416 ng·h/mL; Activity [19]: 46%; Cmax [20]: 202 ng/mL; half-life [21]: > 105 min; F [22]: 8.5%
